Experimental data published in paper PMC10606955 (Chemico-biological interactions, 2023).
Values joined by “and” are separate entries in the source; they are usually repeats but may differ in a detail not shown here. Equal entries are not always repeated. “Also recorded” adds a separate entry of the source.

Assays:
[1] = molecular target: T1, carboxylesterase 1 (CES1) (Homo sapiens, UniProt P23141); assay: Concentration response curves for inhibition of CES1; type: biochemical; conditions: 200 μM OST, CES1 S9; for IC50: read-out: IC50 (kratom alkaloids), alkaloid 0–128 μM, 1% DMSO
T1 sequence (P23141 18-567): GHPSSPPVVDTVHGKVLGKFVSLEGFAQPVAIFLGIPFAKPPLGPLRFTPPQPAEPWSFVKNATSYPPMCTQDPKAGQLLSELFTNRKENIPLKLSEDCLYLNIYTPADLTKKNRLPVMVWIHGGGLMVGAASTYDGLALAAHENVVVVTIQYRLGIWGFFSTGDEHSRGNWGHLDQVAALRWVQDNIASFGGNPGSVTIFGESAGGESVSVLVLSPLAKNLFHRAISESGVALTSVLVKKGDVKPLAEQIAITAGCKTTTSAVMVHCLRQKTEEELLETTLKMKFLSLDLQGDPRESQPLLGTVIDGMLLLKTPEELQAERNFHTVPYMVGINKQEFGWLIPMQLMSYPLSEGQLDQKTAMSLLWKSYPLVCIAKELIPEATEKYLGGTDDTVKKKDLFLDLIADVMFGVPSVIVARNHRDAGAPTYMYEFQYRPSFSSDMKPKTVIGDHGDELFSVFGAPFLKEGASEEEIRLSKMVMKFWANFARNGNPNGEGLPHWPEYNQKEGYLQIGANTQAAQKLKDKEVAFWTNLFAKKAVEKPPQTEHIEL
Method in brief: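 CES1 S9 (supernatant, 9000g, from sonicated Flp-In-293 cells expressing wild-type CES1) at 20 μg/mL in 50 mM phosphate buffer. Test compound at 0–128 μM, or extracts at 0–128 μg/mL, in 1% DMSO with 200 μM oseltamivir, 15 min at 37°C. Stopped with 4 volumes acetonitrile containing ritalinic acid internal standard. Oseltamivir carboxylate measured by LC-MS/MS and expressed relative to DMSO control; IC50 fitted by modified Hill equation.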

[2] = molecular target: T1, carboxylesterase 1 (CES1); assay: Time-dependent inhibition of CES1; type: biochemical; conditions: for Ratio of Preincubation to No Preincubation (IC50, alkaloids): 30 min preincubation; for IC50: mean ± S.E., 200 μM OST
[3] = molecular target: T1, carboxylesterase 1 (CES1); assay: Reversible inhibition kinetics of CES1; type: biochemical; conditions: for α (reversible inhibition type): 1 = noncompetitive, infinity = competitive, between = mixed-type; for α (reversible inhibition type) / Vmax: mean ± S.D.; for Vmax: OC formation, fit parameter, triplicate experiments; for type of reversible inhibition of CES1: from modified Michaelis-Menten model
[4] = human, 2g dose of kratom; cited from earlier work
[5] = Preincubation 30 min with CES1 S9

Compound	concentration dependence of CES1 inhibition [1]	IC50 [1]	Ratio of Preincubation to No Preincubation (IC50, alkaloids) [2]	IC50 [2, 5] [µM]	IC50 ([2]; No preincubation) [µM]	α (reversible inhibition type) [3]	Vmax [3] [nmol/min/mg protein]	type of reversible inhibition of CES1 [3]	Cmax [4] [nM]	type of reversible inhibition of CES1 ([3]; listed as Speciociliatine)
CC[C@H]1CN2CCc3c([nH]c4cccc(OC)c34)[C@@H]2C[C@@H]1/C(=C\OC)C(=O)OC [speciogynine]	concentration-dependent reversible inhibition	54.3 µM	1.22	66.2 ± 29						
C=C[C@H]1CN2CCc3c([nH]c4cccc(OC)c34)[C@@H]2C[C@@H]1/C(=C\OC)C(=O)OC [paynantheine]	concentration-dependent reversible inhibition	32.9 µM and < 50 µM	1.38	45.6 ± 14.1	32.9 ± 7.2	8.439 ± 6.336	232.2 ± 18.38	mixed-type reversible inhibitors; also recorded: mixed competitive-noncompetitive inhibition; also recorded: mixed competitive-noncompetitive inhibitors		
CC[C@@H]1CN2CCc3c([nH]c4cccc(OC)c34)[C@H]2C[C@@H]1/C(=C\OC)C(=O)OC [speciociliatine]	concentration-dependent reversible inhibition		1.18	21.4 ± 2.48	18.1 ± 4	2.817 ± 1.666	210.5 ± 41.43	mixed competitive-noncompetitive inhibitors	308	mixed-type reversible inhibitors; also recorded: mixed competitive-noncompetitive inhibition
corynantheidine	concentration-dependent reversible inhibition		0.993			8.767 ± 2.734		mixed-type reversible inhibitors; also recorded: mixed competitive-noncompetitive inhibition; also recorded: mixed competitive-noncompetitive inhibitors		
mitragynine	concentration-dependent reversible inhibition	38.9 µM and < 50 µM	0.868	33.8 ± 5.47	38.9 ± 16.3	∞	224.2 ± 24.37	purely competitive inhibitor; also recorded: pure competitive inhibition		
